Bioassay records: PubChem, The Scripps Research Institute Molecular Screening Center
The list is not random: actives were taken first. Their share in the collection is about 4.6%.
TAAR1 antag = human TAAR1 antagonism; inhibition, % at 3 µM; CHO RD-HGA16 TAAR1, Fluo-8 calcium fluorescence, antagonist; actives 1.5% (n = 360,000); AID 624466;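 active = inhibition above a per-plate cutoff, the mean inhibition of test compounds on that plate plus 3 SD, cut at about 49% in these data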;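 also: 0% = DMSO plus EC80 beta-PEA response and 100% = DMSO alone without agonist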
Target sequence (Q96RJ0 whole entry, looked up): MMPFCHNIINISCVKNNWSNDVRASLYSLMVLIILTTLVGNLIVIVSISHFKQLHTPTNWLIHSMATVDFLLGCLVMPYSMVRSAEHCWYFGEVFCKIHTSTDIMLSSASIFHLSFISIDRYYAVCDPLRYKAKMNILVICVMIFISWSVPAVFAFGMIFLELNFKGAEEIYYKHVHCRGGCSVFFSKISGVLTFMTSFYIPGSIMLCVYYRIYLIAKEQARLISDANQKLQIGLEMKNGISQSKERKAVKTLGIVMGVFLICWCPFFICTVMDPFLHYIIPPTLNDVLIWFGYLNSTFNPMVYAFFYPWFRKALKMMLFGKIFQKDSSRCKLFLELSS
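Test system: hTAAR1-expressing CHO RD-HGA16 cells, Gα16-coupled; Probe or stimulus: EC80 β-phenethylamine stimulus; Compound dosing: single nominal final test compound concentration of 3 µM; Timing: 140 s kinetic read after compound, 140 s after agonist; Signal: Fluo-8 calcium-sensitive fluorescence; Measure: % inhibition of agonist calcium response; Controls: DMSO and EC80 PEA controls.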
OX1R antag-1 = human HCRTR1 antagonism; AID 434989; CHO/OX1R cells, Fluo-8 calcium fluorescence, orexin A; actives 0.43% (n = 330,000); inhibition, % at 5 µM;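 active = inhibition above its plate's threshold, mean inhibition of all tested compounds on the plate plus 3 SD, cut at about 37% in these data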;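 also: 0% = orexin A challenge wells and 100% = SB-334867-A antagonist wells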
GPR7 antag = blocks human GPR7 receptor signaling | P48145 | actives 1.1% (n = 290,000) | AID 1861 | inhibition, % at 4.4 µM | GPR7-expressing cells, fluorescence antagonist assay; in the data active = inhibition above about 16%, passing the limit was not always enough;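 also: cells stimulated with the agonist NPW; 0% = agonist with vehicle and 100% = vehicle without agonist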
TAAR1 agonist = agonists of human TAAR1; Q96RJ0; CHO RD-HGA16 TAAR1, Fluo-8 calcium fluorescence; vehicle wells 0%, saturating PEA agonist 100%; activation, % at 3 µM; actives 0.99% (n = 360,000);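 active = activation above the mean activation of all test compounds in the run plus 3 SD, cut at about 38% in these data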
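System: CHO-derived RD-HGA16 cells with stable Gα16 and human TAAR1 / Times: 17-24 h plating, Fluo-8 75 min 37 °C, 30 min RT / Technique: calcium-sensitive Fluo-8 signal, excitation 470-495, emission 515-575 nm / Measure: % activation relative to PEA EC100 response / Benchmarks: DMSO and PEA EC100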
OX1R antag-2 = blocks the human orexin 1 receptor; OX1R-expressing cells, FRET antagonist read-out; inhibition, % at 6.6 µM; actives 1.8% (n = 330,000); AID 485270; in the data active = inhibition mostly above about 38%, no sharp cut-off; inactive = mostly below about 40%;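 also: 0% = agonist challenge alone and 100% = reference antagonist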
CHO parental Ca = counter-screen: ATP calcium response change in parental CHO cells. parental CHO-K1, ATP-induced calcium, Fluo-8 fluorescence. actives 0.63% (n = 330,000). inhibition, % at 5.6 µM;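 active = inhibition above that plate's mean sample inhibition plus 3 SD, cut at about 26% in these data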;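 also: 0% = ATP-challenged DMSO wells and 100% = DMSO wells without ATP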
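Material: Parental CHO cells | Reagent: ATP | Compound dosing: Single nominal dose of 5.6 µM per compound | Detection: Intracellular calcium via Fluo-8 no-wash fluorescent dye | Read-out: % inhibition of ATP-induced calcium mobilization | Benchmarks: Low control ATP plus DMSO, high control DMSO only | Replicates: Singlicate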
The depositor's hits bear a star.

`O=c1[nH]c(O)c(N=Nc2ccc3c(c2)OCCO3)c(=O)[nH]1` gave TAAR1 antag 7, OX1R antag-1 -10, GPR7 antag -8, TAAR1 agonist 8, OX1R antag-2 64* and CHO parental Ca -4.
`O=c1[nH]c(=S)[nH]c(O)c1N=Nc1cc(S(=O)(=O)Nc2ccc(Cl)cc2)ccc1Cl` gave TAAR1 antag -15, OX1R antag-1 -13, TAAR1 agonist 3, OX1R antag-2 -1 and CHO parental Ca -8.
`Cc1ccccc1N1C(=O)NC(=O)/C(=C/c2ccc(N3CCOCC3)o2)C1=O` gave TAAR1 antag -2, OX1R antag-1 1, GPR7 antag -7, TAAR1 agonist 5, OX1R antag-2 48* and CHO parental Ca 6.
`Cn1ncnc2c(=O)n(C)c(=O)nc1-2` gave OX1R antag-1 8, OX1R antag-2 103* and CHO parental Ca -17.
For O=C(Nc1ccc(Cl)cc1)OC1CN2CCC1CC2 (stereo unspecified) the results were TAAR1 antag -21, OX1R antag-1 -5, GPR7 antag 10, TAAR1 agonist 10, OX1R antag-2 9 and CHO parental Ca 5.
Screening Cc1ccccc1-n1c(O)c(/C=C2/C(c3ccccc3)=Nc3ccccc32)c(=O)[nH]c1=O returned TAAR1 antag 21, OX1R antag-1 -3, GPR7 antag 29*, TAAR1 agonist 2, OX1R antag-2 25 and CHO parental Ca -10.
O=[N+]([O-])c1ccc(N2CCOCC2)c2cccnc12 was read as TAAR1 antag -10, OX1R antag-1 16, GPR7 antag -12, TAAR1 agonist 2, OX1R antag-2 71* and CHO parental Ca -2.
`CCC1C2Cc3ccc(O)cc3C1(CC)CCN2C` (stereo unspecified) gave TAAR1 antag -2 and TAAR1 agonist 6.
For O=[N+]([O-])c1ccc(N2CCCCC2)c2ncccc12 the results were TAAR1 antag 3, OX1R antag-1 -23, GPR7 antag -3, TAAR1 agonist 0, OX1R antag-2 44 and CHO parental Ca -6.
Screening C=CCn1c(O)c(C(C)=NCCO)c(=O)[nH]c1=O returned TAAR1 antag -3, OX1R antag-1 2, GPR7 antag 1, TAAR1 agonist 10, OX1R antag-2 0 and CHO parental Ca -3.
CCOc1ccc(-c2c(C)n(-c3ccc(OCC)cc3)c3[n+]2CCCCC3)cc1 was read as TAAR1 antag -21, OX1R antag-1 -2, GPR7 antag 46*, TAAR1 agonist 5, OX1R antag-2 26 and CHO parental Ca 40*.
Screening Cc1oc(-c2ccccc2Cl)nc1CN1C(=O)CN=C(c2ccccc2)c2ccccc21 returned TAAR1 antag 45, OX1R antag-1 -17, GPR7 antag -1, TAAR1 agonist 4, OX1R antag-2 21 and CHO parental Ca -17.
`C[C@H]1CN([C@@H](C)CO)C(=O)CCCn2cc(nn2)CO[C@@H]1CN(C)C(=O)Oc1cccc2ccccc12` gave TAAR1 antag 0 and TAAR1 agonist 0.
CCOC(=O)[C@@]12C(=O)C(=O)N[C@]1(c1ccccc1)C1OCCCC12 (stereo partly specified) was read as TAAR1 antag -21, OX1R antag-1 -5, GPR7 antag -11, TAAR1 agonist 3, OX1R antag-2 17 and CHO parental Ca -13.
COC(=O)C1=C(c2ccc(F)cc2OCc2ccccc2)C[C@@H]2CC[C@H]1N2C(=O)NCc1ccc(C(F)(F)F)cc1 was read as TAAR1 antag 53*, OX1R antag-1 15, TAAR1 agonist 23, OX1R antag-2 16 and CHO parental Ca -19.
C[n+]1c(-c2ccccc2)c2cc(N)ccc2c2ccc(N)cc21 was read as TAAR1 antag 2, OX1R antag-1 -1, GPR7 antag -12, TAAR1 agonist 2, OX1R antag-2 51* and CHO parental Ca -2.
`O=C(c1cc2cc(Br)ccc2[nH]1)N1CCC2(CC1)OCCO2` gave TAAR1 antag -17, OX1R antag-1 -16, GPR7 antag 7, TAAR1 agonist 1, OX1R antag-2 2 and CHO parental Ca -4.
`CN(CCc1ccccc1)Cc1ccccc1[N+](=O)[O-]` gave TAAR1 antag -1, OX1R antag-1 -7, GPR7 antag -14, TAAR1 agonist 5, OX1R antag-2 29 and CHO parental Ca -5.
